Activity calls are given as the source filed them.
Tests used:
[1] = Cytotoxicity in human HepDE19 cells assessed as reduction in cell viability incubated for 5 days by CCK8 assay; type: cell-based
Summary of the method: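 HepDE19 cells were grown in DMEM-F12 with 10% FBS, penicillin/streptomycin and 0.5 mg/mL G418, then seeded at 5 × 10^3 cells/well. Compound exposure lasted 5 days. Viability was read with CCK-8 after 2 h at 37 °C, measuring OD450 and OD630. CC50 was the concentration killing 50% of cells; duplicate runs.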

[2] = Induction of CYP3A4 gene expression in cryopreserved human hepatocytes assessed as increase in CYP3A4 mRNA level at 10 uM incubated for 24 hrs by qRT-PCR analysis relative to rifampicin; type: ADME, cell-based
Summary of the method: (§1)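 Cryopreserved hepatocytes from one human donor were seeded at 1 × 10^6 cells/mL and cultured 24 h in serum-free Williams E. Compounds at 0.1, 1.0 and 10 µM (0.1% DMSO) were added in triplicate for 24 h, with vehicle wells as negative controls. Positive controls were omeprazole for CYP1A2, phenobarbital for CYP2B6 and rifampicin for CYP3A4. mRNA was measured by TaqMan qRT-PCR normalised to PPIA (2^-ΔΔCT) and expressed as % of the positive control.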

[3] = Volume of distribution at steady state in BALB/c mouse at 1 mg/kg, iv by LC-MS/MS analysis; type: ADME, organism-based; settings: in vivo, read-out: Vdss
Summary of the method: (§2)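 Female BALB/c mice (16–22 g; 12 animals) got a single IV dose of 1 mg/kg in 5% DMSO/40% PEG400/55% saline. Blood was taken into EDTA-K2 and spun at 2000 g for 5 min at 4 °C. Plasma was stored at -80 °C and quantified by LC–MS/MS. Parameters came from non-compartmental analysis, with BLQ values omitted.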

[4] = Toxicity in rat by 5-day mini-tox study; settings: in vivo, 120 h
[5] = Induction of CYP3A4 gene expression in cryopreserved human hepatocytes assessed as increase in CYP3A4 mRNA level at 0.1 uM incubated for 24 hrs by qRT-PCR analysis relative to rifampicin; type: ADME, cell-based; summary of the method: as §1
[6] = Apparent partition coefficient, logD of the compound at pH 7.4; type: physicochemical; settings: octanol/water
[7] = biological target: Voltage-gated inwardly rectifying potassium channel KCNH2 (Homo sapiens, UniProt Q12809); test: Inhibition of human ERG
Chain of Voltage-gated inwardly rectifying potassium channel KCNH2 (Q12809 whole entry): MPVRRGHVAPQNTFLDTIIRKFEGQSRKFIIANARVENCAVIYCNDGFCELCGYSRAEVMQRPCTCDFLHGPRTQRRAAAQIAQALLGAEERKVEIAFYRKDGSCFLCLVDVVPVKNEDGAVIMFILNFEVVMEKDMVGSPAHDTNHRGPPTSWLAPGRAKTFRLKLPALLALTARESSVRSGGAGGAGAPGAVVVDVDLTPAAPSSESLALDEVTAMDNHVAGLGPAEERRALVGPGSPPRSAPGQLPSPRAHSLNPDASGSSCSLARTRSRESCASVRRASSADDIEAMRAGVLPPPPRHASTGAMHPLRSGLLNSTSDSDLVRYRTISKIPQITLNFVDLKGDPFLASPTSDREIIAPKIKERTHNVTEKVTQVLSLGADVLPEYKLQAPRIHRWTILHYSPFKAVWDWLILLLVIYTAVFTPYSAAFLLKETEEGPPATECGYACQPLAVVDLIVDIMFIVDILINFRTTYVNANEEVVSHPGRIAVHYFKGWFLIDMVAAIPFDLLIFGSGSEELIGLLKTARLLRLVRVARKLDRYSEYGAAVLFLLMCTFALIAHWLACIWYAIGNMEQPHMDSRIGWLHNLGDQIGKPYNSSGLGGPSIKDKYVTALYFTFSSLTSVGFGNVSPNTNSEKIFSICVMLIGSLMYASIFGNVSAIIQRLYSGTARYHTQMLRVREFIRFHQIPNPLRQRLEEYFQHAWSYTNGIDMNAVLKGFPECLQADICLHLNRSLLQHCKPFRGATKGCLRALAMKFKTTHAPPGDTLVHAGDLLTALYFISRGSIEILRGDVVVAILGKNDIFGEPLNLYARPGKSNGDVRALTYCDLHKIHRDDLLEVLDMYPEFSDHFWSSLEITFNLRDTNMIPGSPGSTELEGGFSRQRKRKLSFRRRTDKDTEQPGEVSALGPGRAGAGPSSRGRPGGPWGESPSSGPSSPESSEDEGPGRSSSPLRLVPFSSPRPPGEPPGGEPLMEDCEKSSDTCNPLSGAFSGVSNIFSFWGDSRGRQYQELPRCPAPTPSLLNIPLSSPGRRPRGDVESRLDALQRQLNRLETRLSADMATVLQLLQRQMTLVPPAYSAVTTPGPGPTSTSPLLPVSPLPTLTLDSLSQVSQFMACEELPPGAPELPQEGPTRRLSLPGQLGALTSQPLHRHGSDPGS

[8] = Induction of CYP1A2 gene expression in cryopreserved human hepatocytes assessed as increase in CYP1A2 mRNA level at 0.1 uM incubated for 24 hrs by qRT-PCR analysis relative to omeprazole; type: ADME, cell-based; summary of the method: as §1
[9] = AUC (0 to infinity) in BALB/c mouse liver at 3 mg/kg, po by LC-MS/MS analysis; type: ADME, organism-based; set-up: dose 3 mg/kg, route oral, time infinity
Summary of the method: (§3)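 Female BALB/c mice (16–22 g; 21 animals) got a single oral dose of 3 mg/kg in 2% Klucel, Tween 80, 0.1% parabens in water. EDTA-K2 plasma was taken at each time point. Livers were harvested right after blood sampling, rinsed in cold saline, weighed and snap-frozen. Both matrices were quantified by LC–MS/MS and analysed non-compartmentally, omitting BLQs.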

[10] = AUC (0 to infinity) in BALB/c mouse plasma at 3 mg/kg, po by LC-MS/MS analysis; type: ADME, organism-based; set-up: dose 3 mg/kg, route oral, time infinity; summary of the method: as §3
[11] = Induction of CYP1A2 gene expression in cryopreserved human hepatocytes assessed as increase in CYP1A2 mRNA level at 1 uM incubated for 24 hrs by qRT-PCR analysis relative to omeprazole; type: ADME, cell-based; summary of the method: as §1
[12] = Drug metabolism in cryopreserved human hepatocytes assessed as glucuronide conjugation of carboxylic acid group at 1 uM incubated up to 120 mins by LC-MS/MS analysis; type: ADME, cell-based, Hepatocyte; settings: 2 h
[13] = Induction of CYP3A4 gene expression in cryopreserved human hepatocytes assessed as increase in CYP3A4 mRNA level at 1 uM incubated for 24 hrs by qRT-PCR analysis relative to rifampicin; type: ADME, cell-based; summary of the method: as §1
[14] = Induction of CYP2B6 gene expression in cryopreserved human hepatocytes assessed as increase in CYP2B6 mRNA level at 1 uM incubated for 24 hrs by qRT-PCR analysis relative to phenobarbital
[15] = Unbound fraction in mouse plasma at 1000 nM incubated for 5 hrs by LC-MS/MS analysis detection based equilibrium dialysis assay; type: ADME, cell-free
Summary of the method: (§4)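 Equilibrium dialysis of pooled plasma against Soerensen buffer pH 7.4 used a 12–14 kDa cutoff membrane. Compounds were run in cassettes of 2–5 at 1000 nM total, with diazepam as the membrane-integrity control. Dialysis ran 5 h at 37 °C under 5% CO2, followed by LC–MS/MS of both compartments. Unbound fraction is the average of 3 tests.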

[16] = Permeability at 150 uM by PAMPA; type: ADME; settings: read-out: permeability
Summary of the method: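 PAMPA: DMSO stock was diluted to 150 µM (<2% DMSO) in donor buffer of 0.05 M MOPSO pH 6.5 with 0.5% glycocholic acid. The acceptor was 0.05 M MOPSO pH 6.5. The membrane was 10% egg lecithin with 0.5% cholesterol in dodecane. Donor and acceptor concentrations were read at start and at ~18 h; results in 10^-6 cm/s.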

[17] = Solubility in pH 6.5 phosphate buffer stirred for 1 hr and shaken for 2 hrs by HPLC-UV based LYSA solubility assay; type: physicochemical
Summary of the method: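 Duplicate samples from 10 mM DMSO stock were dried, taken up in 0.05 M phosphate pH 6.5, stirred 1 h, shaken 2 h and left overnight. They were then filtered and the filtrate plus a 1/10 dilution analysed by HPLC-UV. Quantification used a four-point calibration; results in µg/mL.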

[18] = Cmax in BALB/c mouse at 3 mg/kg, po by LC-MS/MS analysis; type: ADME, organism-based; set-up: dose 3 mg/kg, route oral; settings: in vivo; summary of the method: as §3
Hepatitis B virus [19] = test: Antiviral activity against HBV infected in BALB/c mouse hydrodynamic injection model hydrodynamically injected with replication-competent HBV DNA plasmid assessed as reduction in HBV DNA level in liver at 3 mg/kg, po BID for 5 days by RT-qPCR analysis; type: functional, organism-based
Summary of the method: (§5)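 Used female BALB/c mice aged 6–8 weeks carrying an HBV genotype D genome delivered by tail-vein hydrodynamic plasmid injection. Animals received vehicle or drug orally at the stated frequency for 5 days. Plasma and liver were sampled at set time points, and HBV DNA was quantified by real-time qPCR. Error bars are SEM.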

Hepatitis B virus [20] = test: Antiviral activity against HBV infected in BALB/c mouse hydrodynamic injection model hydrodynamically injected with replication-competent HBV DNA plasmid assessed as reduction in HBV DNA level in plasma at 3 mg/kg, po BID for 5 days by RT-qPCR analysis; type: functional, organism-based; summary of the method: as §5
[21] = Plasma clearance in BALB/c mouse at 1 mg/kg, iv by LC-MS/MS analysis; type: ADME, organism-based; summary of the method: as §2
[22] = Ionization constant (base), pKa of the compound; type: physicochemical
[23] = Induction of CYP2B6 gene expression in cryopreserved human hepatocytes assessed as increase in CYP2B6 mRNA level at 0.1 uM incubated for 24 hrs by qRT-PCR analysis relative to phenobarbital
Hepatitis B virus [24] = test: Antiviral activity against HBV infected in BALB/c mouse hydrodynamic injection model hydrodynamically injected with replication-competent HBV DNA plasmid assessed as reduction in HBV DNA level in liver at 12 mg/kg, po BID for 5 days by RT-qPCR analysis; type: functional, organism-based; summary of the method: as §5
[25] = Induction of CYP1A2 gene expression in cryopreserved human hepatocytes assessed as increase in CYP1A2 mRNA level at 10 uM incubated for 24 hrs by qRT-PCR analysis relative to omeprazole; type: ADME, cell-based; summary of the method: as §1
Hepatitis B virus [26] = test: Antiviral activity against HBV infected in BALB/c mouse hydrodynamic injection model hydrodynamically injected with replication-competent HBV DNA plasmid assessed as reduction in HBV DNA level in plasma at 12 mg/kg, po BID for 5 days by RT-qPCR analysis; type: functional, organism-based; summary of the method: as §5
[27] = Unbound fraction in human plasma at 1000 nM incubated for 5 hrs by LC-MS/MS analysis detection based equilibrium dialysis assay; type: ADME, cell-free; summary of the method: as §4
[28] = Ionization constant (acid), pKa of the compound; type: physicochemical
[29] = AUC (0 to infinity) in BALB/c mouse at 1 mg/kg, iv by LC-MS/MS analysis; type: ADME, organism-based; set-up: dose 1 mg/kg, route intravenous, time infinity; settings: in vivo; summary of the method: as §2
in vivo = settings: BALB/c, mouse, liver/plasma, po, 3 mg/kg
[30] = Oral bioavailability in BALB/c mouse at 3 mg/kg by LC-MS/MS analysis; type: ADME, organism-based; settings: in vivo; summary of the method: as §3
[31] = Half life in BALB/c mouse at 1 mg/kg, iv by LC-MS/MS analysis; type: ADME, organism-based; settings: in vivo; summary of the method: as §2
[32] = Induction of CYP2B6 gene expression in cryopreserved human hepatocytes assessed as increase in CYP2B6 mRNA level at 10 uM incubated for 24 hrs by qRT-PCR analysis relative to phenobarbital

Structure (SMILES): COC(=O)C1=C(CN2CCOC[C@H]2C(=O)O)NC(c2nccs2)=N[C@H]1c1ccc(C)c(F)c1
- CC50 at 120 h [1]: > 100 µM

Structure (SMILES): CCOC(=O)C1=C(CN2CCOC[C@H]2C(=O)O)NC(c2nccs2)=N[C@H]1c1ccc(F)c(F)c1
- Activity [2]: 41%
- CC50 at 120 h [1]: > 100 µM

Structure (SMILES): COC(=O)C1=C(CN2CC(F)(F)C[C@H]2C(=O)O)NC(c2nccs2)=N[C@H]1c1ccc(F)c(F)c1
- Activity [2]: 52%
- CC50 at 120 h [1]: 56 µM

Structure (SMILES): CCOC(=O)C1=C(CN2CCOC[C@H]2C(=O)O)NC(c2nccs2)=N[C@H]1c1ccc(Cl)c(F)c1
- CC50 at 120 h [1]: 24 µM

Structure (SMILES): COC(=O)C1=C(CN2CCOC[C@H]2C(=O)O)NC(c2nccs2)=N[C@H]1c1ccc(Br)c(F)c1
- Activity [2]: 26%
- CC50 at 120 h [1]: 76 µM

Structure (SMILES): CCOC(=O)C1=C(CN2CCOC[C@H]2C(=O)O)NC(c2nccs2)=N[C@H]1c1cc(F)c(F)c(F)c1
- Activity [2]: 72%
- CC50 at 120 h [1]: > 100 µM

Structure (SMILES): COC(=O)C1=C(CN2CCOC[C@H]2C(=O)O)NC(c2nccs2)=N[C@H]1c1ccc(Cl)c(F)c1
- Vd [3]: 2.7 L/kg
- Activity [4]: Non-Toxic
- Activity [5]: 2%
- logD [6]: 0.38
- inhibition (INH) [7]: Not Active
- Activity [8]: 1%
- Activity [2]: 25%
- AUC(0-inf) [9]: 20000 ng·h/mL
- AUC(0-inf) [10]: 527 ng·h/mL
- Activity [11]: 0.9%
- Drug metabolism [12]: Metabolite_Detected
- Activity [13]: 7.5%
- Activity [14]: 1.5%
- fraction unbound at 5 h, 1 µM [15]: 0.04
- Papp at 150 µM [16]: 2.4 ×10⁻⁶ cm/s
- solubility [17]: > 631 µg/mL
- Cmax [18]: 254 ng/mL
- CC50 at 120 h [1]: > 100 µM
- Activity (Hepatitis B virus [19]): Active
- Activity (Hepatitis B virus [20]): Active
- clearance [21]: 40.9 mL/min/kg
- pKa [22]: 5.9
- Activity [23]: 1.3%
- Activity (Hepatitis B virus [24]): Active
- Activity [25]: 1.7%
- Activity (Hepatitis B virus [26]): Active
- fraction unbound at 5 h, 1 µM [27]: 0.031
- pKa [28]: 1.8
- AUC(0-inf) [29]: 408 ng·h/mL
- Kp (in vivo): 38
- bioavailability [30]: 43.1%
- half-life [31]: 2.3 h
- Activity [32]: 1.4%

Structure (SMILES): CCOC(=O)C1=C(CN2CCOC[C@H]2C(=O)O)NC(c2nccs2)=N[C@H]1c1ccc(Br)c(F)c1
- Activity [2]: 73%
- CC50 at 120 h [1]: 14 µM

Structure (SMILES): CCOC(=O)C1=C(CN2CCOC[C@H]2C(=O)O)NC(c2nccs2)=N[C@H]1c1ccc(F)c(F)c1F
- Activity [2]: 105%
- CC50 at 120 h [1]: 49 µM
